# STEP inh: inhibitors of human striatal-enriched phosphatase STEP. P54829. recombinant STEP, OMFP fluorogenic substrate, fluorescence. inhibition, % at 20 µM. hit rate 0.25% among 360,000. AID 588621;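 active = inhibition at 20 µM, scaled per plate between control wells, above about 37%, limit read from the data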;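 note: 0% = DMSO with enzyme and substrate and 100% = substrate only without enzyme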
#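 Assay system: isolated STEP enzyme / Timing: 20 min at room temperature, dark / Doses: 20 µM, 1% DMSO / Technique: fluorescence intensity, excitation 480 nm, emission 540 nm / Reagent: fluorogenic phosphatase substrate OMFP at 25 µM final / Measure: percent inhibition scaled to no-enzyme and uninhibited-enzyme controls, plate-pattern corrected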
# LMPTP block: LMPTP (human) inhibition; P24666; AID 651560; recombinant LMPTP-A, OMFP fluorogenic substrate, fluorescence intensity; hit rate 0.22% among 360,000; inhibition, % at 20 µM;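 active = compounds that cut the enzyme signal by at least half of the control window in the single-dose screen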;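 note: plate controls were DMSO wells with enzyme plus substrate for no effect and substrate without enzyme for full effect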
# Target sequence (P24666 whole entry, looked up): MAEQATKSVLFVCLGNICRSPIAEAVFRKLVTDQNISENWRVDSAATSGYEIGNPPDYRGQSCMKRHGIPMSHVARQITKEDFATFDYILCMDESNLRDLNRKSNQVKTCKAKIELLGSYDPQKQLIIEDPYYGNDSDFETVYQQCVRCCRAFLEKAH
#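 Test system – LMPTP-A phosphatase enzyme · Quantity – 0.625 nM LMPTP-A final · Reagent – OMFP substrate, 400 µM final · Dosing – one test concentration per compound, 20 µM, with 3% DMSO overall · Timing – 50 min enzyme reaction at room temperature, protected from light · Detection – fluorescence intensity · Controls – substrate-only low control, DMSO enzyme-plus-substrate high control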
# SUMO1-SIM PPI: modulators of human SUMO1-mediated protein-protein interactions; SUMO1 binding to a labelled peptide, TR-FRET, 1 h; inhibition, % at 20 µM; hit rate 0.33% among 360,000; in the data active = inhibition above about 37%
# Target sequence (P63165 whole entry, looked up): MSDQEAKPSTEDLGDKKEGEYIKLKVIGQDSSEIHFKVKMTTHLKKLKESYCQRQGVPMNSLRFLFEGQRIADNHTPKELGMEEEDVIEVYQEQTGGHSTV
# DNMT1 inh: inhibitors of human DNMT1 | DNMT1 molecular beacon, Hinp1I cleavage, fluorescence | AID 588458 | hit rate 0.83% among 360,000 | inhibition (reported as % activation of signal), % at 10 µM; in the data active = inhibition above about 50%
# Scp1 inh: Scp-1 (human) phosphatase inhibition; Q9GZU7; inhibition, % at 20 µM; Recombinant Scp1, phosphopeptide, malachite green phosphate absorbance; hit rate 0.88% among 340,000;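 active = inhibition above about 50% at 20 µM, limit read from the data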;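 note: plate controls were DMSO wells with enzyme for no effect and wells lacking enzyme for full effect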
# Target sequence (Q9GZU7 76-261 limits assumed): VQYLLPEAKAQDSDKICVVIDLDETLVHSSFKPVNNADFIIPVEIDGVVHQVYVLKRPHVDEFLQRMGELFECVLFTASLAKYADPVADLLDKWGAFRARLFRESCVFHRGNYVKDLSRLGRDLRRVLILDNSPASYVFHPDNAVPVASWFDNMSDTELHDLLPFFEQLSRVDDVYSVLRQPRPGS
#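 Times: enzyme reaction 45 min at room temperature, colour 5 min, stabilisation 30 min. Material: SCP-1 catalytic fragment, aa 76-261. Medium: Acidic Tris acetate buffer with magnesium and detergent. Signal: colorimetric free-phosphate detection, absorbance 630 nm. Read-out basis: % inhibition of SCP-1 phosphate liberation. Reagent: Phosphorylated 17-residue peptide substrate.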
# DNMT1 interf DR: beacon fluorescence artifact, dose response counter-screen | shares compounds with DNMT1 inh | molecular beacon fluorescence, spectral interference counter-screen | IC50, µM | 200 tested, under 10 active | AID 602382; call rule not given here
# DNMT1 confirm: confirmation of human DNMT1 inhibitors | DNMT1 molecular beacon HinP1I cleavage, fluorescence | hit rate 8% among 2,300 | shares compounds with DNMT1 inh | AID 602385 | inhibition, % at 10 µM;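 active = average inhibition of at least 30% in the single-concentration confirmation test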
# Beacon interf: beacon fluorescence artifact counter-screen; activation (fluorescence interference), % at 10 µM; DNMT1 molecular beacon spectral interference counterscreen, fluorescence 485/520; hit rate 1% among 2,300; shares compounds with DNMT1 inh; AID 602387;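 active = activation of at least 30% at 10 µM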;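 note: DNMT1 catalytic domain with a HinP1I cleavage step and a FAM/dabcyl DNA beacon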
# * marks the source's active call; other numbers are inactive results; · = no result given; ! = not confirmed by another sample. Compounds with a hit are over-represented: about 1.7% of the library has one in this group of screens.
SMILES,STEP inh,LMPTP block,SUMO1-SIM PPI,DNMT1 inh,Scp1 inh,DNMT1 confirm,Beacon interf,others
CCCCSc1nc2c(cc1C#N)CCC2,-1,1,-1,3,-11,·,·,
Cc1cc2cc(CNC(=S)Nc3ccc(OC(F)(F)F)cc3)ccc2n1C,-3,2,-71,57*,3,1,4,
NC1=C(c2ccc([N+](=O)[O-])cc2)C(=O)CO1,1,0,-23,1,-1,·,·,
NC(=S)NN=Cc1ccc(-c2ccc(S(=O)(=O)Nc3ncccn3)cc2)o1,3,13,33,89*,3,12,-3,
COc1ccc(C(C(=O)NC2CCCC2)N(C(=O)c2snc(-c3ccc(F)cc3)c2N)c2ccccc2)cc1 (stereo not drawn),-1,-4,2,58*,-2,3,4,
Cc1ccc(C)c(NC(=O)CCC(=O)N/N=C/c2cc([N+](=O)[O-])ccc2O)c1,-1,1,-14,3,40,·,·,
O=C(Nc1nc2ccccc2[nH]1)c1cc2ccccc2o1,4,0,3,-7,-2,·,·,
O=C(/C=C/c1ccco1)Nc1ccccc1C(=O)O,11,0,7,80*,54*,7,-6,
COc1ccc2nc(C)cc(Nc3ccc(N4CCN(C)CC4)cc3)c2c1,-2,14,-10,70*,-17,33*,-5,DNMT1 interf DR=>99
COCCn1c2nc(=O)n(-c3ccccc3)c(=O)c-2nc2ccccc21,-79,-5,-28,99*,·,46*,72*,
Cc1cc(O)c(NC(=O)c2cccc([N+](=O)[O-])c2)cc1C,16,-1,-11,2,1,·,·,
Cn1cccc1CC(=O)N/N=C/c1cc([N+](=O)[O-])ccc1Cl,1,2,-12,1,-5,·,·,
Cn1c(N)c(Sc2ccc(F)cc2)c(=O)n(C)c1=O,-1,0,1,3,-1,·,·,
CCOC(=O)c1c(C)[nH]c(C(=O)OCC(=O)Nc2cc(C)c(Cl)cc2OC)c1C,3,0,-1,60*,-5,1,-4,
Cc1onc(-c2ccccc2)c1C(=O)Nc1nncs1,0,-1,7,2,-1,·,·,
O=C1COc2ccc(C(=O)COC(=O)/C=C/c3ccc(Br)o3)cc2N1,30,71*,81*,100*,81*,27,-4,DNMT1 interf DR=>99
Oc1ccccc1C=NC(c1ccccc1)C(O)c1ccccc1 (stereo not drawn),-4,0,-4,-1,-11,·,·,
N/C(CSc1ccc(Cl)cc1)=N\S(=O)(=O)c1ccc(Cl)cc1,-3,1,4,73*,-13,6,3,
COc1ccc(-c2ccc(C#N)c(SCC(=O)Nc3sc4c(c3C#N)CCC4)n2)cc1OC,1,-1,2,61*,-1,-3,-4,
COCc1nnc(NS(=O)(=O)c2c(C)cc(C)cc2C)s1,-3,-2,-1,0,-2,·,·,
COc1ccc(/C=C2/SC(=S)N(Cc3ccccc3)C2=O)cc1O,-2,3,-6,-7,-10,·,·,
COc1ccccc1C(CNC(=O)c1cccc(S(=O)(=O)Nc2ccc(C)cc2)c1)N(C)C (stereo not drawn),-2,-9,-46,-4,-8,·,·,
O=C(O)c1cccc(-c2noc(-c3cccc(Cl)c3)n2)c1,3,-1,14,83*,-6,0,2,
COc1ccc(/C=N/Nc2cc(N3CCCC3)nc(N3CCCC3)n2)cc1,7,23,3,58*,-4,1,-10,
Cc1cccc(NC(=O)c2cc(-c3ccco3)nc3ccccc23)n1,4,0,10,5,1,·,·,
SMILES,STEP inh,LMPTP block,SUMO1-SIM PPI,DNMT1 inh,Scp1 inh,DNMT1 confirm,Beacon interf,others
O=C(CCC(=O)N1CCN(c2ccccc2F)CC1)c1ccc(Cl)s1,3,1,-7,-2,-5,·,·,
Cn1c(CSCc2ccc(Cl)cc2)nnc1SCC(=O)Nc1nc2ccccc2s1,0,-2,-1,38,-3,·,·,
Cc1cc(C)n(-c2ccc(C(=O)O)cc2)n1,0,-2,-5,-2,4,·,·,
CC(=O)c1ccc(-n2nnnc2SCC(=O)NC2CCCCC2)cc1,-1,-1,-2,68*,-5,5,3,
C=CCC[C@H](Cc1ccc(F)cc1)C(=O)OC[C@H](Cc1c[nH]c2ccccc12)NC(=O)[C@@H](CC=C)CC(=O)N[C@@H](CO)Cc1ccccc1,-2,1,4,69*,-11,0,-5,
CCN(C(=O)Cc1c(C(=O)O)n(C)c2ccccc12)c1cccc(C)c1,0,-1,8,4,-10,·,·,
COC(=O)[C@]12CCCCC=C1N(Cc1ccccc1)C(=O)[C@H](CC(=O)N1CCN(C(=O)c3ccco3)CC1)C2,·,-2,7,·,·,·,·,
O=C(/C=C/c1ccc([N+](=O)[O-])cc1)Nc1ncc([N+](=O)[O-])s1,10,1,8,-12,-12,·,·,
O=C1C=C(O)CC(c2ccco2)C1 (stereo not drawn),1,-1,18,80*,44,4,3,
Cc1sc2ncnc(N3CCC(C(=O)Nc4nnc(SCc5ccccc5F)s4)CC3)c2c1C,1,2,1,1,9,·,·,
COc1ccc(C(=O)O)cc1S(=O)(=O)NCCc1ccccn1,-2,0,25,-4,-9,·,·,
Cc1cc(C)n2nc3ccccc3c2n1,2,-1,-1,9,-5,·,·,
Cc1ccc2oc(-c3ccc(C)c(NC(=O)Cc4cccs4)c3)nc2c1,-1,-1,4,52*,-4,2,0,
O=C(CN1C(=O)/C(=C/c2cccc(Cl)c2)SC1=S)NC1C=CS(=O)(=O)C1 (stereo not drawn),1,2,-15,4,-1,·,·,
COCCOC(=O)c1[nH]c2c(c1C)C(=O)CC(c1ccco1)C2 (stereo not drawn),0,37,22,74*,83*,4,-2,
O=C(CCCOc1ccc(Cl)cc1Cl)NNC(=O)c1ccc(NC(=O)c2ccccc2)cc1,6,69*,0,73*,41,0,-2,
N#Cc1c(SCC(=O)Nc2nc3ccc(Br)cc3s2)sc2c(O)cc(=O)[nH]c12,22,53*,31,80*,54*,27,-4,DNMT1 interf DR=>99
Cc1ccc(Cn2cc(/C=N/Nc3ccc([N+](=O)[O-])cn3)c3ccccc32)cc1,1,3,-17,34,2,·,·,
